Assay results: ChEMBL document CHEMBL1126679 (J Med Chem, 1993)

How the values were obtained:
[1] = Intrinsic activity was 0%of highest possible antagonist.; type: functional
Summary of the method: (§1)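 Membranes from CHO cells stably transfected with D2 receptor. Low-affinity agonist state affinity came from [3H]raclopride displacement with high GTP, and high-affinity state affinity from [3H]U-86170 displacement without GTP.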

[2] = molecular target: T1, D(2) dopamine receptor (Homo sapiens, UniProt P14416); assay: Intrinsic activity against dopamine D 2 receptor; type: functional; conditions: Cricetulus griseus; summary of the method: as §1
[3] = molecular target: D(2) dopamine receptor (Rattus norvegicus, UniProt P61169); assay: Compound was tested for antagonistic activity against D2 receptor from rat striatum, used [3H]raclopride as radioligand; type: functional
[4] = Binding affinity against 5-hydroxytryptamine 1A receptor from bovine hippocampus, used [3H]8-OH-DPAT as radioligand
[5] = molecular target: T1, D(2) dopamine receptor; assay: Compound was tested for agonistic activity against D2 receptor from cloned CHO cells, used [3H]U-86170 as radioligand; type: functional, cell-based, Cricetulus griseus
[6] = Intrinsic activity was 100% of highest possible agonist.; type: functional; summary of the method: as §1

T1 sequence (P14416 whole entry): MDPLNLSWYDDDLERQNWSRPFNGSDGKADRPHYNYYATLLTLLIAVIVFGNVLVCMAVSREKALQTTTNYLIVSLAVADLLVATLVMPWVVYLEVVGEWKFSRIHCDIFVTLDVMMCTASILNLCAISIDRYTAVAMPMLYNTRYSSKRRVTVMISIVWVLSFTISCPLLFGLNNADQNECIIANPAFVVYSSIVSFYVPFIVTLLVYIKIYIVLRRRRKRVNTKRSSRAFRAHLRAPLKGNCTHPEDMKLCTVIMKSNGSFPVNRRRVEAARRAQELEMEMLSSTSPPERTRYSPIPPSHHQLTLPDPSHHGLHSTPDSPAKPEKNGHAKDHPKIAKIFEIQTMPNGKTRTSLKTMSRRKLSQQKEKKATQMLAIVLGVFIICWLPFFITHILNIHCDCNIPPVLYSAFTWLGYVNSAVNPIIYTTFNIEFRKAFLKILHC
Chain of D(2) dopamine receptor (Rattus norvegicus, UniProt P61169) (P61169 whole entry): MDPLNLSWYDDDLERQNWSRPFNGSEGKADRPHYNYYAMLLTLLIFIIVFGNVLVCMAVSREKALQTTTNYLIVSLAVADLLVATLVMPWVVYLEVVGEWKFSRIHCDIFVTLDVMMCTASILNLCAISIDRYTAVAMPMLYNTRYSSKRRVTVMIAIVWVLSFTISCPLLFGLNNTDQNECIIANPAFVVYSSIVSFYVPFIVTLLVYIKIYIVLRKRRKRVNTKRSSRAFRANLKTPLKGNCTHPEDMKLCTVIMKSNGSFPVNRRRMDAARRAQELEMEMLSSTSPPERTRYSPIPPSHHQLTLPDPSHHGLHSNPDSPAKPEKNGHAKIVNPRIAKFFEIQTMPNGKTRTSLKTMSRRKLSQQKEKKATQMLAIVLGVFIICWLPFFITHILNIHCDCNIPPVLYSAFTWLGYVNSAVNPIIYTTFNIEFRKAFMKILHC

Row | Compound | Intrinsic activity [2] [%] | Ki [3] [µM] | Ki [5] [µM] | other results
1 | C=CCN1CC[C@H]2Cc3c(cccc3OC)CC21 (single isomer, unassigned) |  |  |  | Intrinsic activity [1]: 0%
2 | C=CCN1CCC2c3cccc(O)c3CCC21 (racemic; 15c) [listing 1 of 2 here] | 29 |  |  | 
3 | CCCN1CC[C@H]2c3cccc(OC)c3CC[C@@H]21 (racemic) |  |  |  | Intrinsic activity [1]: 0%
4 | C=CCN1CC[C@@H]2c3cccc(OC)c3CC[C@@H]21 |  | > 1 |  | 
5 | C=CCN1CC[C@H]2c3cccc(OC)c3CC[C@H]21 | 0 |  |  | 
6 | CCCN1CC[C@H]2c3c(cccc3OC)CC[C@H]21 (single isomer, unassigned) |  | > 1 |  | 
7 | CCCN1C[C@H](CSC)C[C@@H]2c3cccc4[nH]cc(c34)C[C@H]21 | 66 |  |  | 
8 | CCCN1CC[C@H]2c3c(cccc3OC)CC[C@H]21 [listing 1 of 2 here] |  |  |  | Ki [4]: 0.0002 µM
9 | CCCN1CC[C@H]2c3c(O)cccc3CC[C@H]21 (single isomer, unassigned) |  |  | < 0.05 | 
10 | C=CCN1CC[C@H]2c3c(cccc3OC)CC[C@H]21 (racemic) | 15 |  |  | 
11 | CN1C[C@@H](NC(=O)C(C)(C)C)CC2c3cccc4[nH]c(Cl)c(c34)C[C@H]21 (some centres undefined) | 0 | 0.00047 | 0.0036 | 
12 | C=CCN1CCC2c3cccc(O)c3CCC21 (racemic; 15c) [listing 2 of 2 here] |  | 0.198 | 0.075 | 
13 | CCCN(CCC)[C@@H]1Cc2cccc3c2N(C1)C(=O)NC3 (racemic) | 30 | > 1 | 0.058 | 
14 | CCCN1[C@@H](C)C[C@@H]2Cc3cccc(OC)c3C[C@@H]21 | 21 |  |  | Ki [4]: 0.011 µM
15 | C=CCN1CCC2c3cccc(O)c3CCC21 (racemic; 14c) |  |  | 0.0041 | 
16 | CCCN1CCC2Cc3c(O)cccc3C[C@H]21 (mixture of isomers) | 79 | 0.017 | 0.0024 | 
17 | CCCN(CCC)[C@@H]1Cc2cccc3ccc(=O)n(c23)C1 (racemic) | 79 | 0.0188 | 0.0035 | 
18 | C=CCN1CCC2c3cccc(OC)c3CC[C@H]21 (mixture of isomers) | 0 |  |  | 
19 | CCCN1CCC2c3cccc(O)c3CCC21 (racemic; 15a) |  | > 1 | 0.218 | 
20 | CCCN1CCC2Cc3c(O)cccc3CC21 (racemic) | 61 | 0.296 | 0.011 | 
21 | CCCN1CC[C@H]2c3c(cccc3OC)CC[C@H]21 [listing 2 of 2 here] | 37 |  |  | 
22 | CCCN1CCC2c3cccc(O)c3CCC21 (racemic; 14a) | 28 |  |  | 
23 | CCCN(CCC)[C@@H]1Cc2cccc3[nH]c(=O)n(c23)C1 |  | 0.0054 | 0.0017 | 
24 | C=CCN1CC[C@H]2c3c(cccc3OC)CC[C@H]21 [listing 1 of 2 here] | 24 |  |  | 
25 | C=CCN1CC[C@@H]2Cc3c(cccc3OC)C[C@H]21 |  |  |  | Intrinsic activity [6]: 100%
26 | CCCN[C@@H]1CCc2c(OC)cccc2[C@@H]1C | 3 | 0.179 | 0.014 | 
27 | CCCN(CCC)[C@@H]1Cc2cccc3nc(S)n(c23)C1 (racemic) | 100 | 0.039 | 0.0006 | 
28 | CCCN1CCC2Cc3c(cccc3OC)C[C@H]21 (mixture of isomers) | 100 | 0.877 | 0.1 | 
29 | C=CCN1CC[C@H]2c3c(cccc3OC)CC[C@H]21 [listing 2 of 2 here] |  |  | 0.0067 | 
